{"data": "Experimental data from different studies", "read-out": "metabolic stability", "species": "human", "note": "Each line is one published result; the experiments were not run side by side."}
{"SMILES": "O=C1c2ncc(COc3ccccc3)cc2CCN1c1ccc(F)cc1", "system": "liver microsomes", "scaled CLint [mL/min/kg]": 19}
{"SMILES": "Nc1nc(-c2cc(F)cc(NC(=O)Nc3cc(F)cc(-c4c[nH]c(N)n4)c3)c2)c[nH]1", "system": "liver microsomes", "conditions": "5 µM, pH 7.4", "scaled CLint [mL/min/kg]": "< 20.8"}
{"SMILES": "O=C1C2N=CN3C(NCc4c(F)ccc5c4CCO5)=NC=C(c4cnc(C(F)(F)F)cc4CN1CC(F)F)C23 (centres unmarked)", "system": "liver microsomes", "conditions": "100 µM, 30 min", "scaled CLint [mL/min/kg]": 11.4}
{"SMILES": "Nc1nc(-c2ccc(NC(=O)Nc3cccc(-c4c[nH]c(N)n4)c3F)cc2F)c[nH]1", "system": "liver microsomes", "conditions": "5 µM, pH 7.4", "scaled CLint [mL/min/kg]": "< 20.8"}
{"SMILES": "O=C1c2ccc(COc3ccccc3)nc2CCN1c1ccc(F)cc1", "system": "liver microsomes", "scaled CLint [mL/min/kg]": 18}
{"SMILES": "CC(=O)Nc1cc(Nc2cc(NC3CC3)n3ncc(C#N)c3n2)ccc1N(C)C[C@@H]1CCCN1", "system": "hepatocytes", "conditions": "1 µM, serum-free", "scaled CLint [mL/min/kg]": 0.8}
{"SMILES": "Nc1nc(-c2ccc(NC(=O)Nc3cc(Br)cc(Br)c3)cc2)c[nH]1", "system": "liver microsomes", "conditions": "5 µM, pH 7.4", "scaled CLint [mL/min/kg]": "< 10.4"}
{"SMILES": "Cc1coc([C@H]2C[C@H]3[C@@H](CF)SC(N)=N[C@@]3(c3ccc(F)cc3F)CO2)n1", "system": "liver microsomes", "scaled CLint [mL/min/kg]": 27.8}
{"SMILES": "Cc1ccc(F)c2cc(C(=O)N[C@@H]3CCC[C@H](N4CCN(S(C)(=O)=O)CC4)C3)[nH]c12", "system": "hepatocytes", "conditions": "0.5 µM, 2 h", "scaled CLint [mL/min/kg]": 41}
{"SMILES": "CC(C)(C)n1cc2c(n1)C(O)CC1(CCN(C(=O)c3ccc4[nH]ncc4c3)CC1)O2 (centres unmarked)", "system": "liver microsomes", "scaled CLint [mL/min/kg]": "< 8.8"}
{"SMILES": "NC1=N[C@@]2(c3ccc(F)cc3F)CO[C@@H](c3ncco3)C[C@H]2CS1", "system": "liver microsomes", "scaled CLint [mL/min/kg]": "< 8.7"}
{"SMILES": "Cc1cccnc1C(=O)Nc1ccc(N2C(=O)c3cccc(Cl)c3C2=O)c(Cl)c1", "system": "liver microsomes", "conditions": "1 µM, pH 7.4", "scaled CLint [mL/min/kg]": 16.1}
{"SMILES": "CC(=O)N(C)C1CCN(c2cc(F)cc(NC(=O)c3cc4c(F)ccc(C)c4[nH]3)c2)C1 (centres unmarked)", "system": "hepatocytes", "conditions": "0.5 µM, 2 h", "scaled CLint [mL/min/kg]": 64}
{"SMILES": "COc1ccc2nc3cc(Cl)ccc3c(Nc3cc(CN4CCCC4)c(O)c(CN4CCCC4)c3)c2n1", "system": "hepatocytes", "conditions": "1 µM", "scaled CLint [mL/min/kg]": 3.8}
{"SMILES": "C[C@H]1SC(N)=N[C@@]2(c3ccc(F)cc3F)CO[C@@H](c3cnn(C)c3)C[C@@H]12", "system": "liver microsomes", "scaled CLint [mL/min/kg]": "< 8"}
{"SMILES": "Cc1cc(NC(=O)Cc2ccc(F)c(C#N)c2)n(CC2CCCCC2)n1", "system": "liver microsomes", "scaled CLint [mL/min/kg]": 648}
{"SMILES": "Cn1cc([C@H]2C[C@H]3[C@@H](CF)SC(N)=N[C@@]3(c3ccc(F)cc3F)CO2)cn1", "system": "liver microsomes", "scaled CLint [mL/min/kg]": "< 8"}
{"SMILES": "Cc1ccc(F)c2cc(C(=O)N[C@@H]3CCC[C@H](N4CCOCC4)C3)[nH]c12", "system": "hepatocytes", "conditions": "0.5 µM, 2 h", "scaled CLint [mL/min/kg]": 75}
{"SMILES": "Cc1cc([C@H]2C[C@H]3[C@@H](C)SC(N)=N[C@@]3(c3ccc(F)cc3F)CO2)on1", "system": "liver microsomes", "scaled CLint [mL/min/kg]": "< 8"}
{"SMILES": "CCCN(C)Cc1cc(-c2[nH]c3cccc(F)c3c(=O)c2C)ccc1Cc1ccc(OC(F)(F)F)cc1", "system": "liver microsomes", "scaled CLint [mL/min/kg]": 1040}
